In ChEMBL document CHEMBL6177922, “Antibacterial activity of the structurally novel C-2 amine-substituted analogues based on quinoxaline” (RSC Med Chem, 2025):
≈ marks a conversion by molar mass, not a printed value. Calls of active or inactive are those of the source. No cut-off for these calls is given here.

Legend:
Cell membrane [1] = test: Induction of cell membrane depolarization in Escherichia coli assessed as increase in fluorescence intensity at 3 times of MIC measured up to 15 hrs by DiSC3-5 dye based fluorescence analysis; assay type: subcellular
How it was run: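 Mid-log E. coli (6 h culture) was resuspended in 100 mM KCl, 5 mM HEPES pH 7.3 and 5 mM glucose (1:1:1). Cells were loaded with DiSC3(5) at 8 μM final for 80 min at 37 °C, then exposed to 3× MIC. Fluorescence was read at ex 622 nm / em 670 nm, with a water control.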

[2] = Plasma protein binding in dog assessed as unbound fraction measured after 4 hrs by rapid equilibrium dialysis based LC-MS/MS analysis; assay type: ADME, cell-free, Canis lupus familiaris
How it was run: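 Rapid equilibrium dialysis of dog plasma against PBS pH 7.4 across an 8000 MWCO membrane. A 10 mM stock was diluted 1:50 with water and added to the plasma side, with sarolaner as control. Plates were shaken for 4 h at 37 °C. Proteins were precipitated with ACN and both chambers quantified by LC-MS/MS. % free = buffer/plasma concentration × 100; % bound = 100 − % free. n = 4.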

Cell membrane [3] = test: Induction of cell membrane depolarization in methicillin-resistant Staphylococcus aureus assessed as increase in fluorescence intensity at 3 times of MIC measured up to 15 hrs by DiSC3-5 dye based fluorescence analysis; assay type: subcellular
How it was run: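 Membrane potential assay. Mid-log MRSA (6 h growth) pelleted and resuspended in 100 mM KCl, 5 mM HEPES (pH 7.3) and 5 mM glucose (1:1:1). Mixed with DiSC3(5) at 8 μM final and preincubated 40 min at 37 °C. Compound added at 3× MIC, water control. Fluorescence read at ex 622 / em 670 nm.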

[4] = Cytotoxicity against human HEK293 cells assessed as inhibition of cell growth incubated for 24 hrs by MTT assay; assay type: toxicity, cell-based
How it was run: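 MTT assay with 24 h exposure of cells to the samples. IC50 is the concentration giving 50% growth inhibition, reported as mean ± S.D. of three independent experiments.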

Staphylococcus aureus [5] = test: Antibacterial activity against methicillin-resistant Staphylococcus aureus measured for 9 days; assay type: functional, organism-based; conditions: time 9.0 day
How it was run: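 Resistance development: MRSA serially subcultured in fresh medium starting from the initial MIC. MIC reassessed every 24 h over 24 days, alongside a reference antibiotic given in twofold dilutions.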

Cell membrane [6] = test: Induction of cell membrane integrity in methicillin-resistant Staphylococcus aureus assessed as increase in K+ efflux at 3 times MIC by absorption spectrophotometric analysis; assay type: subcellular
How it was run: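 K+ leakage: mid-log MRSA (6 h) resuspended in 10 mM HEPES (pH 7.3)/5 mM glucose at ~2 × 10^6 CFU mL-1. Incubated with compound at 3× MIC at 37 °C for various times, PBS control. Supernatant K+ measured by atomic absorption spectrophotometry. Duplicate.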

Staphylococcus aureus [7] = test: Antibiofilm activity against Methicillin-resistant Staphylococcus aureus assessed as reduction in number of viable cells at 16 times MIC incubated for 24 hrs; assay type: functional, organism-based
Cell membrane [8] = test: Induction of cell membrane permeabilization in Escherichia coli assessed as increase in fluorescence intensity at 3 times MIC incubated for 8 hrs by PI staining based confocal laser scanning microscopic analysis; assay type: subcellular
How it was run: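 Log-phase E. coli was washed and resuspended in PBS (10 mM, pH 7.2) at 2 × 10^6 CFU mL−1 (OD600 0.2–0.4). Cells were treated with 3× MIC for 8 h at 37 °C, with a PBS control, then stained with SYTO 9 and PI for 30 min in the dark and imaged by confocal microscopy. Run in duplicate.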

Escherichia coli = test: Bactericidal activity against Escherichia coli at 2 to 3 times MIC incubated for 24 hrs by time kill assay; assay type: functional, organism-based
Staphylococcus aureus [9] = test: Antibacterial activity against drug sensitive Staphylococcus aureus RN4220 assessed as reduction in bacterial growth by broth microdilution method; assay type: functional
How it was run: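 MICs were determined by standard twofold serial broth microdilution in lysogeny broth (LB) medium.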

Staphylococcus aureus [10] = test: Antibacterial activity against methicillin-resistant Staphylococcus aureus infected in Kunming mouse corneal infection model assessed as reduction in viable bacterial count at 6 mg/ml, TOP administered 3 times daily for 1 week; assay type: functional, organism-based; conditions: time 1.0 weeks
How it was run: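 Corneal infection model: male and female Kunming mice (~20 g) immunosuppressed with daily i.p. cyclophosphamide for 3 days. Anesthetized with i.p. avertin (400 mg kg-1), corneas abraded and given 20 μL MRSA (6 × 10^7 CFU mL-1). From 24 h post-infection, treated by topical smear three times daily for one week. Controls: 5% glucose and 5% vancomycin. Six mice per group. Corneal viable counts measured.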

Enterococcus = test: Antibacterial activity against vancomycin-resistant Enterococcus assessed as reduction in bacterial growth by broth microdilution method; assay type: functional
How it was run: (§1)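 Twofold serial dilution (microdilution) MIC in lysogeny broth (LB) medium against drug-resistant strains: MRSA USA300, vancomycin-resistant Enterococci, Klebsiella pneumoniae.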

Staphylococcus aureus [11] = test: Bactericidal activity against methicillin-resistant Staphylococcus aureus assessed as reduction in colony forming unit at 3 times MIC […] by time kill assay; assay type: functional
Staphylococcus aureus [12] = test: Antibacterial activity against methicillin-resistant Staphylococcus aureus assessed as reduction in viable bacterial count measured after 18 hrs; assay type: functional, organism-based
Staphylococcus aureus [13] = test: Antibacterial activity against methicillin-resistant Staphylococcus aureus USA300 assessed as reduction in bacterial growth by broth microdilution method; assay type: functional; how it was run: as §1

## CC(C)(C)c1ccc(CCNc2nc3ccccc3nc2N)cc1
Cell membrane [1]
  Activity: Active
[2]
  fraction unbound at 4 h: 0.0731
Cell membrane [3]
  Activity: Active
[4]
  IC50 at 24 h: 129 µg/mL (≈ 403 µM)
Staphylococcus aureus [5]
  Activity: Active
Cell membrane [6]
  Activity: Active
Staphylococcus aureus [7]
  Activity: Active
Cell membrane [8]
  Activity: inactive
Escherichia coli
  Activity: inactive
Staphylococcus aureus [9]
  MIC: 4 µg/mL (≈ 12.5 µM)
Staphylococcus aureus [10]
  Activity: Active
Enterococcus
  MIC: > 128 µg/mL
Staphylococcus aureus [11]
  Activity: >6 log10CFU/ml
Staphylococcus aureus [12]
  Activity: Dose-dependent-effect
Staphylococcus aureus [13]
  MIC: 8 µg/mL (≈ 25 µM)
